Measurements from ChEMBL document CHEMBL1124343 (J Med Chem, 1989).

target: T1, Adrenergic receptor alpha-1 (Rattus norvegicus, UniProt P15823+P23944+P43140); assay: Displacement of [3H]prazosin binding to Alpha-1 adrenergic receptor sites on rat cerebral cortical membranes at 100 nM concentration; assay type: cell membranes, Membrane; conditions: not given
T1 sequence (P15823 whole entry): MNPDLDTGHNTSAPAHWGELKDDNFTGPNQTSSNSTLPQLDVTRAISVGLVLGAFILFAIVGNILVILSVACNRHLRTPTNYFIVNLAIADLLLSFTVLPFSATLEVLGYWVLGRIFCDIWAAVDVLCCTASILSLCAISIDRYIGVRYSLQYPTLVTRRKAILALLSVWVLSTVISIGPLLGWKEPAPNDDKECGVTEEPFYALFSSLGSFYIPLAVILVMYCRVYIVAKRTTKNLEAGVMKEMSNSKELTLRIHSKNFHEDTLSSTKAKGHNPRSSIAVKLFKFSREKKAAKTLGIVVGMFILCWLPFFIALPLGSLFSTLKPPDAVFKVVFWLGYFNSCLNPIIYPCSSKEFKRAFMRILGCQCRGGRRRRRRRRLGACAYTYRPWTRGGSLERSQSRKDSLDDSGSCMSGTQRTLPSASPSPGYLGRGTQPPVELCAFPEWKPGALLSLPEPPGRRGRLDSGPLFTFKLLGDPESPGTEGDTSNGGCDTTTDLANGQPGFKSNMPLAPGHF
T1 sequence (P23944 whole entry): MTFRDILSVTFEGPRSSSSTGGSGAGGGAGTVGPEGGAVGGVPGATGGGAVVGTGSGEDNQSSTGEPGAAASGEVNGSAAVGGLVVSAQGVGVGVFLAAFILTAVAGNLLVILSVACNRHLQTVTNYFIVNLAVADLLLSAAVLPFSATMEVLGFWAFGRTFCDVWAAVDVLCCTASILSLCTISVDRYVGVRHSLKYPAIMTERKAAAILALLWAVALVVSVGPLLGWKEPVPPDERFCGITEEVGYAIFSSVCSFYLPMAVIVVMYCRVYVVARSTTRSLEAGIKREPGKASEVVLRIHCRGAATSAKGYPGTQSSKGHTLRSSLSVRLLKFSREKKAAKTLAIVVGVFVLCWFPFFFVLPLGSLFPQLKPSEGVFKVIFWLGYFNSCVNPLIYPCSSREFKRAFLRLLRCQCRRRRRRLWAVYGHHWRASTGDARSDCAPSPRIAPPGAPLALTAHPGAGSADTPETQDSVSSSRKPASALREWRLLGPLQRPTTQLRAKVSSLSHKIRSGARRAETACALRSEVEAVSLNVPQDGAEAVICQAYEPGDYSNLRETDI
T1 sequence (P43140 whole entry): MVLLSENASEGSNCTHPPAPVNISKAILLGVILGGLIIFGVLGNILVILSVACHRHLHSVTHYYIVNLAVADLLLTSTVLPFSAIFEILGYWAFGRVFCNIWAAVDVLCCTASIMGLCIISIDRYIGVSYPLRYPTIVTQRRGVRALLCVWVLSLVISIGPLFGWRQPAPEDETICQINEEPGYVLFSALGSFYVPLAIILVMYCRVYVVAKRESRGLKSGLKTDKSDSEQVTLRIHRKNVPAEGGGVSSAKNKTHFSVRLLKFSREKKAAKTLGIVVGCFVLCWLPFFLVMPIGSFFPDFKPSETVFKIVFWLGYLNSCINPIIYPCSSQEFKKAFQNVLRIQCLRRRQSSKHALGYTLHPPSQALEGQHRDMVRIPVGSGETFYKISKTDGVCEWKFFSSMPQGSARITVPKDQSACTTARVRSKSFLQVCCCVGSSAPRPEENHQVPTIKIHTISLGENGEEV

Compound | -Log IC50
COc1cc2nc(N3CCN(C(=O)/C(F)=C/c4ccccc4)CC3)nc(N)c2cc1OC | 7.4
COc1ccc(/C=C/C(=O)N2CCN(c3nc(N)c4cc(OC)c(OC)cc4n3)CC2)cc1 | 8.47
COc1cc2nc(N3CCN(C(=O)/C=C/c4ccccc4)CC3)nc(N)c2cc1OC | 9.16
COc1cc2nc(N3CCN(C(=O)/C=C/c4ccc(NC(=O)CBr)cc4)CC3)nc(N)c2cc1OC | 7.17
COc1cc2nc(N3CCN(C(=O)/C=C/c4ccc(N=C=S)cc4)CC3)nc(N)c2cc1OC | 6.99
COc1cc2nc(N3CCN(C(=O)/C=C/c4ccc(F)cc4)CC3)nc(N)c2cc1OC | 7.64
COC(=O)/C=C/C(=O)Nc1ccc(CCCCC(=O)N2CCN(c3nc(N)c4cc(OC)c(OC)cc4n3)CC2)cc1 | 8.35
COC(=O)/C=C/C(=O)Nc1ccc(/C=C/C(=O)N2CCN(c3nc(N)c4cc(OC)c(OC)cc4n3)CC2)cc1 | 7.53
C/C=C/C=C/C(=O)N1CCN(c2nc(N)c3cc(OC)c(OC)cc3n2)CC1 | 8.36

target: T1, Adrenergic receptor alpha-1; assay: Binding affinity at Alpha-1 adrenergic receptor sites on rat cerebral cortical membranes by [3H]prazosin displacement.; conditions: not given
Outline: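 Rat cortex membranes were washed and resuspended in 50 mM Tris pH 7.4 with 10 mM MgCl2, about 200–300 μg protein per tube. […] Nonspecific binding used 10 μM phentolamine. Tubes were run in duplicate, IC50 came from displacement curves, and there were 3–5 experiments or duplicate experiments.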

Compound | -Log IC50
COc1cc2nc(N3CCN(/C(S)=N/c4ccc(N=[N+]=[N-])cc4)CC3)nc(N)c2cc1OC | 7.7
COc1cc2nc(N3CCN(C(=O)/C=C/C(=O)c4ccccc4)CC3)nc(N)c2cc1OC | 7.06
COc1cc2nc(N3CCN(/C(S)=N/c4ccc(NC(=S)N5CC5)cc4)CC3)nc(N)c2cc1OC | 7.01
COc1cc2nc(N3CCN(C(=O)C4CC4c4ccccc4)CC3)nc(N)c2cc1OC (stereo unspecified) | 9.29
COc1cc2nc(N3CCN(S(=O)(=O)c4cccs4)CC3)nc(N)c2cc1OC | 7.47
COc1cc2nc(N3CCN(C(=O)CCc4ccccc4)CC3)nc(N)c2cc1OC | 8.47
COc1cc2nc(N3CCN(/C(S)=N/c4ccccc4)CC3)nc(N)c2cc1OC | 11.16
COc1cc2nc(N3CCN(C(=O)/C=C/c4ccc(Cl)cc4)CC3)nc(N)c2cc1OC | 7.9
COc1cc2nc(N3CCN(C(=O)COc4ccccc4)CC3)nc(N)c2cc1OC | 7.9
COc1cc2nc(N3CCN(C(=O)c4ccc5ccccc5c4)CC3)nc(N)c2cc1OC | 7.31
COc1cc2nc(N3CCN(C(=O)/C=C/c4ccc(Br)cc4)CC3)nc(N)c2cc1OC | 7.1
COc1cc2nc(N3CCN(C(=O)Nc4ccccc4)CC3)nc(N)c2cc1OC | 7.56
COc1cc2nc(N3CCN(/C(S)=N/C4CCCCC4)CC3)nc(N)c2cc1OC | 8.27
COc1cc2nc(N3CCN(C(=O)/C=C/c4cccc(F)c4)CC3)nc(N)c2cc1OC | 7.68
COc1cc2nc(N3CCN(C(=O)c4cccc(CCl)c4)CC3)nc(N)c2cc1OC | 7.93
COc1cc2nc(N3CCN(S(=O)(=O)c4ccc(C)cc4)CC3)nc(N)c2cc1OC | 7.94
COc1cc2nc(N3CCN(C(=O)c4ccc(N=C=S)c(I)c4)CC3)nc(N)c2cc1OC | 7.29

target: T1, Adrenergic receptor alpha-1; assay: Compound is evaluated for its ability to compete with [3H]prazosin for binding to Alpha-1 adrenergic receptor sites on rat cerebral cortical membranes at 10 nM concentration; conditions: not given

Compound | -Log IC50
COc1cc2nc(N3CCN(C(=O)C4CC5C=CC4C5)CC3)nc(N)c2cc1OC (stereo unspecified) | 8.8
COc1cc2nc(N3CCN(C(=O)C4=CC5C=CC4CC5)CC3)nc(N)c2cc1OC (stereo unspecified) | 8.12

target: Adrenergic receptor alpha-1 (Rattus norvegicus) (UniProt P15823+P23944+P43140); assay: Irreversible action of compound towards Alpha-1 adrenergic receptor on rat cerebral cortical membranes was determined at 1000 nM concentration; assay type: cell membranes; conditions: Membrane
Outline: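 Cortical membranes in Tris/MgCl2 buffer were preincubated 1 h at 30 °C with compound or buffer alone. Isothiocyanates were run in 50 mM phosphate with 1 mM EDTA, pH 7. Membranes were diluted, kept 10 min on ice and washed by four centrifugations. […] Bmax came from Scatchard plots, at least 3 experiments.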

Compound | Decrease in Bmax [%]
COC(=O)/C=C/C=C/C(=O)N1CCN(c2nc(N)c3cc(OC)c(OC)cc3n2)CC1 | 0

target: T1, Adrenergic receptor alpha-1; assay: Compound is evaluated for its ability to compete with [3H]prazosin for binding to Alpha-1 adrenergic receptor sites on rat cerebral cortical membranes at 100 nM concentration; conditions: not given

Compound | -Log IC50
COc1cc2nc(N3CCN(C(=O)C4OC4c4ccccc4)CC3)nc(N)c2cc1OC (stereo unspecified) | 7.88

target: T1, Adrenergic receptor alpha-1; assay: Compound is evaluated for its ability to compete with [3H]prazosin for binding to Alpha-1 adrenergic receptor sites on rat cerebral cortical membranes at 1000 nM concentration; conditions: not given

Compound | -Log IC50
COC(=O)/C=C/C=C/C(=O)N1CCN(c2nc(N)c3cc(OC)c(OC)cc3n2)CC1 | 7.41
